Results reported in ChEMBL document CHEMBL4715728, “New bifunctional antioxidant/σ1 agonist ligands: Preliminary chemico-physical and biological evaluation” (Bioorg Med Chem, 2016).
The source made the active and inactive calls. The rule behind the calls is not given here.

Assays:
[1] = Antioxidant activity in Sprague-Dawley rat Cerebral cortex neuron assessed as total antioxidant capacity by measuring trolox equivalents at 1 uM after 24 hrs; assay type: functional
In short: (§1)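 Primary cerebral cortex neurons from rat fetuses, grown on poly-D-lysine in neurobasal medium with fetal calf serum (5% CO2, 37 °C), tested after 8 days in culture. Compounds in DMSO (0.5%) or sterile water were added and incubated 24 h at 37 °C. Cells were washed in ice-cold PBS and homogenized in 0.9% saline. Intracellular TAC (Trolox equiv.) and TOS (H2O2 equiv.) were read by kit. Ascorbic acid 10 µM (TAC) and H2O2 25 µM (TOS) served as positive controls. Four independent experiments.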

[2] = Antioxidant activity in Sprague-Dawley rat Cerebral cortex neuron assessed as total antioxidant capacity by measuring trolox equivalents at 100 uM after 24 hrs; assay type: functional; in short: as §1
[3] = Cytotoxicity against Sprague-Dawley rat Cerebral cortex neuron assessed as LDH activity at 50 uM incubated for 24 hrs by LDH assay (reference value: […]); assay type: tissue-based
In short: (§2)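 Primary fetal rat cortical neurons, matured 8 days on poly-D-lysine, exposed 24 h at 37 °C to compound (0.1–100 µM; DMSO 0.5% or water vehicle). LDH released into 100 µl culture medium was measured by kit as the rate of NAD+ reduction (absorbance increase at 490 nm). Positive control was mitomycin C. Four independent experiments.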

[4] = Stability of compound in fasted state stimulated intestinal fluid at pH 7.4 assessed as rate of compound hydrolysis in presence of 40 mg/ml pancreatin by HPLC-UV assay; assay type: ADME; conditions: simulated gi fluid
In short: (§3)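 HCl buffer with pepsin or phosphate buffer with pancreatin (10 or 40 mg/ml), preincubated at 37 °C. Drug stock (50 µM in ethanol/fasted state intestinal fluid 1:9) added and shaken at 37 °C, 650 rpm. Samples quenched with ice-cold acetonitrile containing 0.5% formic acid, centrifuged at 2 °C, and the supernatant assayed by HPLC-UV. Three experiments.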

[5] = Cytotoxicity against Sprague-Dawley rat Cerebral cortex neuron assessed as cell viability at 1 uM incubated for 24 hrs by MTT assay relative to control; assay type: tissue-based; conditions: cerebral cortex neurons, read-out: Activity
In short: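 Primary fetal rat cortical neurons, matured 8 days, treated 24 h at 37 °C with compound (0.1–100 µM; 0.5% DMSO or water vehicle). MTT 0.7 mg/ml was then added for 30 min at 37 °C, and formazan was extracted with isopropanol/formic acid (95:5) and read at 560 nm. Untreated control was set as 100% viability. Four independent experiments.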

[6] = Stability of compound in fasted state stimulated intestinal fluid at pH 1.3 assessed as rate of compound hydrolysis in presence of 40 mg/ml pepsin by HPLC-UV assay; assay type: ADME; conditions: isolated protein; in short: as §3
[7] = Stability of compound in fasted state stimulated intestinal fluid at pH 1.3 assessed as half life in presence of 10 mg/ml pepsin by HPLC-UV assay; assay type: ADME; conditions: fasted state simulated intestinal fluid with pepsin; in short: as §3
[8] = Cytotoxicity against Sprague-Dawley rat Cerebral cortex neuron assessed as LDH activity at 0.1 uM incubated for 24 hrs by LDH assay (reference value: […]); assay type: tissue-based; in short: as §2
[9] = Stability of compound in fasted state stimulated intestinal fluid at pH 7.4 assessed as rate of compound hydrolysis in presence of 10 mg/ml pancreatin by HPLC-UV assay; assay type: ADME; conditions: simulated gi fluid; in short: as §3
[10] = Antioxidant activity in Sprague-Dawley rat Cerebral cortex neuron assessed as total oxidative stress level by measuring H2O2 equivalents at 0.1 uM after 24 hrs (reference value: 2.3 +/- 0.3 umol/L); assay type: functional; in short: as §1
[11] = Cytotoxicity against Sprague-Dawley rat Cerebral cortex neuron assessed as LDH activity at 100 uM incubated for 24 hrs by LDH assay (reference value: […]); assay type: tissue-based; in short: as §2
[12] = tested on: Mus musculus; experiment: In vivo agonist activity at sigma 1 receptor in Swiss […] mouse assessed as modulation of morphine-induced analgesic effect by measuring tail flick latency at 1 mg/kg, ip preincubated for 45 mins followed by morphine treatment after 90 mins by radiant heat tail-flick method; assay type: functional, organism-based; conditions: time 135.0 min
[13] = tested on: Mus musculus; experiment: In vivo agonist activity at sigma 1 receptor in Swiss […] mouse assessed as modulation of morphine-induced analgesic effect by measuring tail flick latency at 1 mg/kg, ip measured after 90 mins by radiant heat tail-flick method; assay type: functional, organism-based
[14] = Stability of compound in rat plasma assessed as rate of compound hydrolysis by HPLC-UV assay; assay type: ADME, cell-free
In short: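 Citrated human or rat plasma diluted to 80% with 0.02 M phosphate buffer pH 7.4, 37 °C with shaking. Compound added from a 1 mg/ml acetonitrile stock. Aliquots deproteinized with 0.01 M HCl in methanol, centrifuged, and analyzed by HPLC-UV (C8 column, KH2PO4/methanol pH 2.5, 220 nm). Remaining intact compound plotted against time. Three experiments.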

[15] = target: Sigma non-opioid intracellular receptor 1 (Cavia porcellus, UniProt Q60492); experiment: Displacement of [3H]-(+)-pentazocine from sigma1 receptor in guinea pig brain membrane incubated for 150 mins by liquid scintillation counting method; assay type: cell membranes
Sequence of Sigma non-opioid intracellular receptor 1 (Q60492 whole entry): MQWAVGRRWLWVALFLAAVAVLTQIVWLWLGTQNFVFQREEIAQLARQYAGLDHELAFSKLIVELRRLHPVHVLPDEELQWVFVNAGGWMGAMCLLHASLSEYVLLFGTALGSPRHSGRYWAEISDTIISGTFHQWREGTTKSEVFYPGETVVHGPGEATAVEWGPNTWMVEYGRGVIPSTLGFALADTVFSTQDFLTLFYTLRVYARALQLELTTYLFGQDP
In short: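 Guinea pig brain membranes (500 µg protein) in 50 mM Tris-HCl pH 7.4 with 3 nM [3H]-(+)-pentazocine. […] Incubated 150 min at 37 °C, then filtered on PEI-soaked GF/B filters and counted by scintillation. Ki obtained by EBDA/LIGAND; three determinations.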

[16] = species: Cavia porcellus; experiment: Selectivity ratio of Ki for displacement of [3H]-DTG from sigma2 receptor in guinea pig brain membrane to Ki for displacement of [3H]-(+)-pentazocine from sigma1 receptor in guinea pig brain membrane; assay type: cell membranes
[17] = Displacement of [3H]-DTG from Sigma 2 receptor in guinea pig brain membrane incubated for 120 mins in presence of sigma1 blocker (+)-SKF-10047 by liquid scintillation counting method; assay type: cell membranes, Cavia porcellus

| Drug degradation [4] | Drug degradation [6] | half-life [7] | Drug degradation [9] | Drug degradation [14] | Ki [15] | Ratio Ki [16] | Ki [17] | SMILES | TAC [1] | TAC [2] | Activity [3] | viability at 24 h, 1 µM [5] | Activity [8] | Activity [10] | Activity [11] | Activity [12] | Activity [13] |
| --- | --- | --- | --- | --- | --- | --- | --- | --- | --- | --- | --- | --- | --- | --- | --- | --- | --- |
| 7.615 h⁻¹ | 0.028 h⁻¹ | 1.02 days | 2.389 h⁻¹ | – | – | – | – | O=C(CCCCC1CCSS1)OC1CCN(Cc2ccccc2)CC1 (stereo not drawn) | 10.9 mmol/L | 12.5 mmol/L | 0.3 mU/ml | 98.7% | 0.3 mU/ml | 0.5 µmol/L | 0.32 mU/ml | Active | inactive |
| 0.017 h⁻¹ | 0.029 h⁻¹ | 4.67 days | 0.011 h⁻¹ | 0.168 h⁻¹ | 5.7 nM | 432 | 2460 nM | COc1ccc(CN2CCN(C(=O)CCCCC3CCSS3)CC2)cc1 (stereo not drawn) | 11.2 mmol/L | 10.8 mmol/L | 0.34 mU/ml | 97.4% | 0.28 mU/ml | 0.4 µmol/L | 0.34 mU/ml | – | – |
| 0.245 h⁻¹ | 0.031 h⁻¹ | 1.63 days | 0.249 h⁻¹ | 1.506 h⁻¹ | 3.1 nM | 484 | 1500 nM | COc1ccc(CN2CCC(OC(=O)CCCCC3CCSS3)CC2)cc1 (stereo not drawn) | 11.3 mmol/L | 10.7 mmol/L | 0.34 mU/ml | 98.4% | 0.28 mU/ml | 0.5 µmol/L | 0.34 mU/ml | – | – |
| 0.072 h⁻¹ | 0.01 h⁻¹ | 2.88 days | 0.031 h⁻¹ | – | – | – | – | O=C(CCCCC1CCSS1)N1CCN(Cc2ccccc2)CC1 (stereo not drawn) | 11.1 mmol/L | 14.6 mmol/L | 0.34 mU/ml | 98.6% | 0.3 mU/ml | 0.5 µmol/L | 0.34 mU/ml | Active | inactive |
| 0.021 h⁻¹ | 0.019 h⁻¹ | 4.45 days | 0.009 h⁻¹ | 0.237 h⁻¹ | 2.9 nM | 448 | 1300 nM | O=C(CCCCC1CCSS1)N1CCN(Cc2ccc(F)cc2)CC1 (stereo not drawn) | 11.2 mmol/L | 11.1 mmol/L | 0.34 mU/ml | 97.5% | 0.3 mU/ml | 0.4 µmol/L | 0.34 mU/ml | Active | inactive |
| – | 1.019 h⁻¹ | 0.157 days | – | 1.238 h⁻¹ | 4.1 nM | 1580 | 6500 nM | O=C(CCCCC1CCSS1)OC1CCN(Cc2ccc(F)cc2)CC1 (stereo not drawn) | 11.2 mmol/L | 12.4 mmol/L | 0.32 mU/ml | 98.3% | 0.3 mU/ml | 0.4 µmol/L | 0.32 mU/ml | Active | inactive |
